# Bioassay records as filed in PubChem BioAssay.
# PfG6PD inh: PfG6PD (Plasmodium falciparum) enzyme inhibition; PfGluPho enzyme, NADPH resazurin-diaphorase fluorescence; inhibition, % at 20 µM; 350,000 tested, 0.78% active; AID 504690;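 active = inhibition reaching at least a set limit at 20 µM in the primary screen, cut at about 59% in these data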
# EBNA-1 inhibitor: blocks EBNA-1 binding to DNA; inhibition, % at 14.8 µM; EBNA-1 DNA binding, fluorescence polarization; 300,000 tested, 0.34% active; in the data active = inhibition above about 28%
# Apaf-1 inh: human Apaf-1 inhibition. O14727. reconstituted apoptosome caspase-3 activity, DEVD-Rh110 fluorescence. inhibition, % at 20 µM. 330,000 tested, 0.71% active. AID 489030; active = inhibition of at least 40% at 20 µM
#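 Medium: Hepes buffer, pH 7.5 / System: biochemical Apaf-1 apoptosome reconstitution / Measured by: Rh110 fluorescence, excitation 480 nm, emission 540 nm / Times: compound with Apaf-1, dATP, procaspase-3 30 min, then 50 min reaction, room temperature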
# UBC13 inh: human UBC13 polyubiquitination inhibition. P61088. UBC13 polyubiquitin chain formation, TR-FRET. inhibition, % at 20 µM. 330,000 tested, 0.47% active; in the data active = inhibition above about 45%, passing the limit was not always enough; inconclusive = no clear call, values can overlap the other calls
# Target sequence (P61088 whole entry, looked up): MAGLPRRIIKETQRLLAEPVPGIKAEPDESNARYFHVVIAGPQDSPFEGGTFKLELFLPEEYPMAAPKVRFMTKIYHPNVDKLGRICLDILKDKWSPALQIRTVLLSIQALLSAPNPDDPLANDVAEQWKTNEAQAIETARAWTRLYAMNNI
# M18AAP inhibitor: blocks P. falciparum M18 aspartyl aminopeptidase; inhibition, % at 7.35 µM; 290,000 tested, 1.2% active; recombinant PfM18AAP, H-Glu-NHMec fluorogenic cleavage;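 active = inhibition above the campaign mean inhibition over all tested compounds plus 3 SD, cut at about 28% in these data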
# ZTA DNA inh: counter-screen for EBNA-1 inhibitors: inhibitors of Epstein-Barr virus ZTA; ZTA-DNA binding, fluorescence polarization; inhibition, % at 11 µM; 320,000 tested, 0.15% active; P03206; in the data active = inhibition above about 33%
# Target sequence (P03206 whole entry, looked up): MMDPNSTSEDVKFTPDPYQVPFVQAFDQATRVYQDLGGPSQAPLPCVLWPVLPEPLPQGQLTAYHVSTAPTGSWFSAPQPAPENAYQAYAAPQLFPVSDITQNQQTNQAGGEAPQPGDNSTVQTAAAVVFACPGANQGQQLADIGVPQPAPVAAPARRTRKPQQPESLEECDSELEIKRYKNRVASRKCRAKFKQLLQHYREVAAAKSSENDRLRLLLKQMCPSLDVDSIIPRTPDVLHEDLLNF
# Casp3 counter: inhibits human caspase-3 in UBC13 counter-screen; 1,400 tested, 4% active; inhibition, % at 20 µM; shares compounds with UBC13 inh; Recombinant caspase-3, Caspase-Glo 3/7 luminescence, 60 min; AID 488856;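 active = mean inhibition across replicates above about 26%, limit read from the data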
# Target sequence (P42574 whole entry, looked up): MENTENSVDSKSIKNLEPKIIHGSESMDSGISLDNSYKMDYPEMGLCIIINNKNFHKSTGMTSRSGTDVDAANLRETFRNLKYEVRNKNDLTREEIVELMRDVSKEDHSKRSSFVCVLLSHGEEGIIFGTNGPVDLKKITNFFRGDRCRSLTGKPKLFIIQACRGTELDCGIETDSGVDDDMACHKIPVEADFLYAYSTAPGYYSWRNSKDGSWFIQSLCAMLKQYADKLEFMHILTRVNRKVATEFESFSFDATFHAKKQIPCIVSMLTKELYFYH
# UBC13 confirm: confirmation of human UBC13 polyubiquitin inhibitors; shares compounds with UBC13 inh; UBC13 polyubiquitination, TR-FRET, biochemical; inhibition, % at 10 µM; 1,400 tested, 68% active; AID 488859; in the data active = inhibition above about 45%; inconclusive = no clear call, values can overlap the other calls
# Hits are given with their value; i = inactive; ? = inconclusive; nt = not tested or not shown. Most compounds without a hit are left out; they make up all but 2.9% or so of the library.
SMILES,PfG6PD inh,EBNA-1 inhibitor,Apaf-1 inh,UBC13 inh,M18AAP inhibitor,ZTA DNA inh,Casp3 counter,UBC13 confirm
CC(C)c1ccc(NC(=O)CCNC(=O)Cn2cnc3ccccc3c2=O)cc1,i,i,i,i,i,i,nt,nt
O=C(NCC(c1ccco1)N1CCc2ccccc2C1)C(=O)Nc1cc(F)ccc1F (stereo unspecified),i,i,i,i,nt,i,nt,nt
CC(C)=C1C2CCC1C(C(=O)Nc1cc(C)cc(C)c1)C2C(=O)O (stereo unspecified),i,i,i,i,i,i,nt,nt
COc1ccccc1NC(=O)c1cc(S(=O)(=O)N2CCC3(CC2)OCCO3)ccc1F,i,i,i,56,i,i,i,i
COc1ccc(NC(=O)CCCNC(=O)Cn2cnc3sc(C)c(C)c3c2=O)cc1OC,i,i,i,i,i,i,nt,nt
CC(=O)Nc1ccc(NC2=CC(=O)c3ccccc3C2=O)cc1,i,i,i,i,i,i,nt,nt
COc1ccccc1/C=C/C(=O)OCC(=O)NCc1ccc2c(c1)OCO2,i,nt,i,i,nt,nt,nt,nt
CSc1ccc(S(=O)(=O)N2CCC(C(=O)NCc3ccccn3)CC2)cc1,i,i,i,i,i,i,nt,nt
Oc1ccc(C2=NNC(=NCc3ccc4c(c3)OCO4)SC2)c(O)c1,i,i,i,45.4,i,i,i,72.4
COc1cccc2sc(N(CCCN(C)C)C(=O)c3ccc(S(=O)(=O)N4CCc5ccccc5C4)cc3)nc12,i,i,i,63.9,i,i,i,99.3
CC(C)CCC1(CCNC(C)c2cccs2)CCOC(C)(C)C1 (stereo unspecified),i,i,i,i,i,i,nt,nt
CCOc1ccc(C2=Nn3c(nnc3-c3ccccc3OC)SC2)cc1,i,i,nt,nt,i,i,nt,nt
CC(C)Cn1c(=O)c(C(=O)Nc2ccccc2S(N)(=O)=O)c(O)c2ccccc21,i,i,i,68.7,i,i,i,i
CC(=O)Nc1ccc(NC(=O)c2nc(S(=O)(=O)Cc3cccc(C)c3)ncc2Cl)cc1,i,i,i,45.1,i,i,i,46.9
O=C(Nc1ccc(Nc2ccncc2)cc1)c1ccc(Nc2ccnc3ccc([N+](=O)[O-])cc23)cc1[N+](=O)[O-],i,i,nt,nt,i,i,nt,nt
COc1ccc(NC(=O)c2ccc(Br)o2)cc1,i,i,i,i,i,i,nt,nt
CCOc1ccccc1-c1nc(C(N)=O)c2[nH]c(=O)n(-c3ccc(F)cc3)c2n1,i,i,i,64.9,i,i,i,i
Cc1ccc(S(=O)(=O)N2CCCC(C(=O)NNCC(=O)Nc3cc(F)ccc3F)C2)cc1 (stereo unspecified),i,i,i,48,i,i,i,i
COc1cc(/C=N/NC(=O)CSCc2ccc([N+](=O)[O-])cc2)cc(OC)c1OC,i,i,i,86,i,i,i,103
COc1cc(C(=O)Nc2cccc(-c3nc4ncccc4o3)c2C)cc(OC)c1OC,i,i,i,i,i,i,nt,nt
CCn1c(=O)cc(SCC(=O)N2CCN(C3CCCCC3)CC2)c2ccccc21,i,i,i,79,i,i,i,?
COc1cccc(NC(=O)CSc2nc3ccccc3c(=O)n2Cc2cccs2)c1,i,i,i,60.6,i,i,i,57.6
COc1cc(OC)cc(-c2c(-c3ccc(F)cc3)c3cc(-c4ccc(OC)nc4)ccc3n2C)c1,i,nt,i,i,nt,nt,nt,nt
COc1ccc(NS(=O)(=O)c2cc(NC(=O)c3ccc(Cl)cc3)ccc2N2CCOCC2)cc1,i,nt,i,i,nt,nt,nt,nt
CC(=O)Nc1ccc(NC(=O)CSc2ncc(C(=O)Nc3ccc(F)cc3)c(=O)n2C)cc1,i,i,i,71.3,nt,i,98.0,62.5
SMILES,PfG6PD inh,EBNA-1 inhibitor,Apaf-1 inh,UBC13 inh,M18AAP inhibitor,ZTA DNA inh,Casp3 counter,UBC13 confirm
C=CCC(O)(CC=C)CNC(=O)C1CCC(=O)N(CCCc2ccccc2)C1 (stereo unspecified),i,i,i,i,i,i,nt,nt
COc1ccc(/C=N/NC(=O)Cc2csc(Nc3cccc(C(F)(F)F)c3)n2)c(OC)c1,i,i,i,78,i,i,i,69
NC1=NC[C@@H](Cc2ccc(O)cc2)N1CCc1cc(C(F)(F)F)cc(C(F)(F)F)c1,i,i,i,64,nt,i,i,i
O=C1CSC(=S)N1N=Cc1ccccc1O,i,nt,nt,nt,nt,nt,nt,nt
COc1ccc(C(C)(C)C)cc1NC(=O)C1=CC=CN2CCS(=O)(=O)N=C12,i,nt,i,50,nt,nt,i,i
CCOc1ccc2nc(N(CCCN(C)C)C(=O)c3ccc(S(=O)(=O)N4CCc5ccccc5C4)cc3)sc2c1,i,i,i,84.4,i,i,i,115.1
CC(=O)Nc1cccc(NC(=O)CSc2ncc(C(=O)Nc3ccccc3)c(=O)n2C)c1,i,i,i,82.1,nt,i,95.4,86.1
C[C@H](O)[C@@H]1C(=O)N2CCc3c([nH]c4ccccc34)[C@@H]2C[C@@H]1N(C)Cc1ccc(Cl)cc1,i,nt,nt,nt,nt,nt,nt,nt
Cc1ccc2nc(C)cc(N/N=C/c3ccccc3O)c2c1,i,i,i,i,i,i,nt,nt
CCN(c1ccccc1)S(=O)(=O)c1ccc(Cl)c(C(=O)N2CCCC2)c1,i,nt,i,i,nt,i,nt,nt
CC(=O)Nc1ccc(SCC(=O)Nc2ccc(Cl)cn2)cc1,i,i,i,i,i,i,nt,nt
CCN1C(N(C)CCc2c[nH]c3ccccc23)=N[C@@H](c2cccc(C(F)(F)F)c2)C(C(=O)OC)=C1C,i,nt,54.9,59.8,nt,nt,i,49.3
Cc1ccc(NC(=O)CCC(=O)N/N=C/c2ccc(O)cc2)cc1,i,i,i,i,i,i,nt,nt
COc1ccc(OC)c(/C=C/C(=O)OCC(=O)c2c(N)n(C)c(=O)n(C)c2=O)c1,i,i,i,46,i,i,i,i
O=C(CSCc1ccc([N+](=O)[O-])cc1)NN=C1CCCCCC1,i,i,i,91,i,i,i,105
O=C(CSCc1ccc(Cl)cc1)NN=C1CCCC1,i,i,i,i,i,i,nt,nt
NC(N)=N/N=C/c1ccc(OCc2ccc(Cl)cc2)cc1,i,i,i,101.7,i,i,i,120.5
CN(C)CCCNC(=O)c1ccc(-c2nc(-c3ccc(Cl)cc3)cs2)cc1,i,i,i,54.3,i,i,i,67.5
